Here are results for 5 molecules from article PMC8020290 (Journal of Ginseng Research, 2020).

Read-outs that look alike come from different tables or passages of the source. Marks after values point to notes of the source that are not given here.

The format of series [1] is in vivo, Sprague Dawley rats. The settings on record: for AUC: 0 to 48 h; for AUC / Cmax / T1/2 / Tmax / half-life: plasma after intragastric ginsenoside Rb1 100 mg/kg, mean ± SE; for AUC increase compared with the control group: after intragastric ginsenoside Rb1 100 mg/kg. In short, it runs like this: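 Male SD rats (200 ± 20 g, n = 8/group) were gavaged daily for two weeks with prebiotic fibre at 1.0 g/d/rat, or sterile water (10 ml/kg). After an overnight fast, test compound was given intragastrically at 100 mg/kg. Ophthalmic plexus blood was drawn at 0.25–48 h. Plasma was acetone-precipitated with a saikosaponin A internal standard and run on positive-mode UPLC-ESI-QqQ-MS/MS. AUC0–48h came from non-compartmental analysis, mean ± SE, ANOVA/Bonferroni.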

The conditions of series [2]: cited from earlier work.
For the next series, the system named is intestinal microflora. The settings on record: after colimycin 20 mg/kg/day; decreased from 22.1 ± 1.2%; cited from earlier work.
The mark [3] stands for this setting: FOS group (1.0 g/d/rat, two weeks).
The mark [4] stands for this setting: Fibersol-2 group (1.0 g/d/rat, two weeks).
The mark [5] stands for this setting: GOS group (1.0 g/d/rat, two weeks).
The mark [6] stands for this setting: Sprague-Dawley, rat, plasma, po, 100 mg/kg, Cmax, FOS group (1.0 g/d/rat, two weeks).
[7] abbreviates: Sprague-Dawley, rat, plasma, po, 100 mg/kg, Cmax, Fibersol-2 group (1.0 g/d/rat, two weeks).
Where [8] appears, read: Sprague-Dawley, rat, plasma, po, 100 mg/kg, Cmax, GOS group (1.0 g/d/rat, two weeks).
Where [9] appears, read: Sprague-Dawley, rat, plasma, po, 100 mg/kg, T1/2, FOS group (1.0 g/d/rat, two weeks).
Setting [10] is: Sprague-Dawley, rat, plasma, po, 100 mg/kg, T1/2, Fibersol-2 group (1.0 g/d/rat, two weeks).
Where [11] appears, read: Sprague-Dawley, rat, plasma, po, 100 mg/kg, T1/2, GOS group (1.0 g/d/rat, two weeks).
Setting [12] is: Sprague-Dawley, rat, plasma, po, 100 mg/kg, Tmax, FOS group (1.0 g/d/rat, two weeks).
[13] abbreviates: Sprague-Dawley, rat, plasma, po, 100 mg/kg, Tmax, Fibersol-2 group (1.0 g/d/rat, two weeks).
Setting [14] is: Sprague-Dawley, rat, plasma, po, 100 mg/kg, Tmax, GOS group (1.0 g/d/rat, two weeks).

For the molecule `CC(C)=CCC[C@](C)(O[C@@H]1O[C@H](CO)[C@@H](O)[C@H](O)[C@H]1O)[C@H]1CC[C@]2(C)[C@@H]1[C@H](O)C[C@@H]1[C@@]3(C)CC[C@H](O)C(C)(C)[C@@H]3CC[C@]12C` [CK, 20-O-β-D-glucopyranosyl-20(S)-protopanaxadiol], in series [1] (setting [3]), the AUC is listed as 1056.88 ± 173.22^ab ng/ml∗h, the Cmax was 42.94 ± 12.08^a ng/ml, the T1/2 was 92.12 ± 158.19^a h and the Tmax is 24.80 ± 15.60^b h. In addition, in series [1] (setting [4]), the AUC is on record as 1251.99 ± 740.67^b ng/ml∗h, the Cmax was 53.38 ± 25.17^a ng/ml, the T1/2 is listed as 50.86 ± 65.79^a h and the Tmax is 29.00 ± 19.72^b h. In addition, in series [1] (setting [5]), the AUC is 1434.71 ± 415.30^b ng/ml∗h, the peak concentration (Cmax) is given as 57.46 ± 7.17^a ng/ml, the T1/2 is reported as 77.35 ± 129.14^a h and the Tmax is recorded as 15.30 ± 11.98^ab h. Also, the “AUC increase compared with the control group” value (from here on “AUC increase”) in series [1] (GOS intervention) was determined as 2.42 times. For the same molecule, the “AUC increase” value in series [1] (fibersol-2 intervention) came out at 2.11 times. In addition, the oral bioavailability in series [2] is on record as 1.8–35.0%.
As for `CC(C)=CCC[C@](C)(O[C@@H]1O[C@H](CO)[C@@H](O)[C@H](O)[C@H]1O)[C@H]1CC[C@]2(C)[C@@H]1[C@H](O)C[C@@H]1[C@@]3(C)CC[C@H](O[C@@H]4O[C@H](CO)[C@@H](O)[C@H](O)[C@H]4O)C(C)(C)[C@@H]3CC[C@]12C` [F2, ginsenoside F2], the results for the AUC in series [1] (setting [3]), in series [1] (setting [4]) and in series [1] (setting [5]) were 200.38 ± 41.50^b ng/ml∗h, 153.78 ± 36.00^ab ng/ml∗h and 121.97 ± 29.35^a ng/ml∗h, respectively. Besides, the “AUC increase” value in series [1] (FOS intervention) was determined as 1.94 times. For the same molecule, the values for the Cmax in series [1] (setting [6]), in series [1] (setting [7]) and in series [1] (setting [8]) were 15.2 ± 2.49 ng/mL, 35.3 ± 18.3 ng/mL and 11.4 ± 3.44 ng/mL, respectively. The results for the half-life in series [1] (setting [9]), in series [1] (setting [10]) and in series [1] (setting [11]) were 23.2 ± 37.8 h, 2.67 ± 0.95 h and 4.52 ± 3.73 h, respectively. Also, the Tmax in series [1] (setting [12]) is 8 ± 1.41 h; in series [1] (setting [13]), 6.8 ± 1.09 h; in series [1] (setting [14]), 7.6 ± 1.67 h.
As to `CC(C)=CCC[C@](C)(O[C@@H]1O[C@H](CO[C@@H]2O[C@H](CO)[C@@H](O)[C@H](O)[C@H]2O)[C@@H](O)[C@H](O)[C@H]1O)[C@H]1CC[C@]2(C)[C@@H]1[C@H](O)C[C@@H]1[C@@]3(C)CC[C@H](O[C@@H]4O[C@H](CO)[C@@H](O)[C@H](O)[C@H]4O[C@@H]4O[C@H](CO)[C@@H](O)[C@H](O)[C@H]4O)C(C)(C)[C@@H]3CC[C@]12C` [Rb1, ginsenoside Rb1], the AUC in series [1] (setting [3]) is recorded as 34494.77 ± 8770.73^bc ng/ml∗h; in series [1] (setting [4]), 42110.46 ± 6452.33^c ng/ml∗h; in series [1] (setting [5]), 30813.79 ± 3334.99^b ng/ml∗h. In addition, the “AUC increase” value in series [1] (FOS intervention) is 2.52 times; in series [1] (GOS intervention), 2.25 times; in series [1] (fibersol-2 intervention) it was 3.07 times. The highest concentration (Cmax) was found to be 1530 ± 343 ng/mL in series [1] (setting [6]), 3880 ± 2370 ng/mL in series [1] (setting [7]) and 1210 ± 126 ng/mL in series [1] (setting [8]). Also, the half-life in series [1] (setting [9]) is 19.4 ± 4.44 h; in series [1] (setting [10]), 24.2 ± 4.81 h; in series [1] (setting [11]), 19.7 ± 2.06 h. Moreover, the Tmax is 6.3 ± 2.82 h in series [1] (setting [12]), 1 ± 1.12 h in series [1] (setting [13]) and 3.2 ± 3.55 h in series [1] (setting [14]). In addition, in series [2], the oral bioavailability is reported as 0.28–1.18%.
In the case of `CC(C)=CCC[C@](C)(O[C@@H]1O[C@H](CO)[C@@H](O)[C@H](O)[C@H]1O)[C@H]1CC[C@]2(C)[C@@H]1[C@H](O)C[C@@H]1[C@@]3(C)CC[C@H](O[C@@H]4O[C@H](CO)[C@@H](O)[C@H](O)[C@H]4O[C@@H]4O[C@H](CO)[C@@H](O)[C@H](O)[C@H]4O)C(C)(C)[C@@H]3CC[C@]12C` [Rd, ginsenoside Rd], the figures for the AUC in series [1] (setting [3]), in series [1] (setting [4]) and in series [1] (setting [5]) were 1616.98 ± 321.59^b ng/ml∗h, 1754.98 ± 335.76^b ng/ml∗h and 1479.93 ± 381.35^b ng/ml∗h, respectively. For the same molecule, the “AUC increase” value is reported as 1.91 times in series [1] (FOS intervention), 1.74 times in series [1] (GOS intervention) and 2.06 times in series [1] (fibersol-2 intervention). The figures for the peak concentration (Cmax) in series [1] (setting [6]), in series [1] (setting [7]) and in series [1] (setting [8]) were 110 ± 25.1 ng/mL, 145 ± 67.2 ng/mL and 156 ± 39 ng/mL, respectively. Besides, the half-life was 15.2 ± 5.17 h in series [1] (setting [9]), 10.3 ± 3.79 h in series [1] (setting [10]) and 18.6 ± 18 h in series [1] (setting [11]). In addition, the Tmax was 7.6 ± 0.89 h in series [1] (setting [12]), 7.6 ± 1.67 h in series [1] (setting [13]) and 6.4 ± 0.89 h in series [1] (setting [14]).
For colimycin, the “ginsenoside Rb1-hydrolysing activity by intestinal microflora” value with intestinal microflora was 4.7 ± 2.7%.

Broadly, the Cmax is the maximum level reached in the sampled fluid or tissue. The Tmax is the time at which the peak concentration occurs. By half-life is commonly meant the time in which the quantity being followed falls by half. Read a low half-life as fast loss.
